Active and inactive are the calls of the source. No cut-off for these calls is given here.
Columns and labels:
PC-3 [1] = test: Antiproliferative activity against AR-negative human PC3 cells assessed as reduction in cell viability after 5 days by CCK8 assay; type: functional, cell-based; details: PC-3, 120 h
Summary of the method: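 Cells seeded at 3 × 10^3 per well for 24 h, then dosed in 10-point, 3-fold serial dilution from 10 µM. CCK-8 added after 5 days, 4 h at 37 °C, absorbance at 450 nm. IC50 averaged from three separate determinations (at least two independent runs, duplicate wells). PC-3 grown in DMEM/F12 (1:1), LO2 in RPMI 1640, both with 10% FBS.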

[2] = target: T1, Protein cereblon/Cyclin-dependent kinase 2/Cyclin-dependent kinase 9 (Homo sapiens, UniProt P24941+P50750+Q96SW2); test: Protac activity at CRBN/CDK2/CDK9 in AR-negative human PC3 cells assessed as induction of CDK2 protein degradation after 24 hrs by Western blot analysis; type: cell-based; details: PC-3
Summary of the method: (§1)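 PC-3 cells exposed to a degrader concentration series, then immunoblotted for CDK2 and CDK9 versus β-tubulin. The figure legend gives 24 h exposure. DC50 taken as mean of 2 determinations from densitometry.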

[3] = target: T1, Protein cereblon/Cyclin-dependent kinase 2/Cyclin-dependent kinase 9; test: Protac activity at CRBN/CDK2/CDK9 in AR-negative human PC3 cells assessed as induction of CDK9 protein degradation after 24 hrs by Western blot analysis; type: cell-based; details: PC-3; summary of the method: as §1
[4] = target: T1, Protein cereblon/Cyclin-dependent kinase 2/Cyclin-dependent kinase 9; test: Protac activity at CRBN/CDK2/CDK9 in AR-negative human PC3 cells assessed as induction of CDK2 protein degradation at 1 uM after 12 hrs by Western blot analysis; type: cell-based; details: PC-3
Summary of the method: (§2)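 PC-3 cells (5 × 10^5 per well) treated 12 h at single concentrations (50 nM, 500 nM, 1, 5 or 30 µM). RIPA lysates (50 µg) run on 10% SDS-PAGE and immunoblotted for CDK2, CDK5, CDK9 with β-tubulin loading control, then detected by chemiluminescence. Band intensities quantified densitometrically.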

[5] = target: T1, Protein cereblon/Cyclin-dependent kinase 2/Cyclin-dependent kinase 9; test: Protac activity at CRBN/CDK2/CDK9 in AR-negative human PC3 cells assessed as induction of CDK9 protein degradation at 1 uM after 12 hrs by Western blot analysis; type: cell-based; details: PC-3; summary of the method: as §2
[6] = target: T1, Protein cereblon/Cyclin-dependent kinase 2/Cyclin-dependent kinase 9; test: Protac activity at CRBN/CDK2/CDK9 in AR-negative human PC3 cells assessed as induction of CDK9 protein degradation at 30 uM after 12 hrs by Western blot analysis; type: cell-based; details: PC-3; summary of the method: as §2
[7] = target: T2, Protein cereblon/Cyclin-dependent kinase 2 (Homo sapiens) (UniProt P24941+Q96SW2); test: Protac activity at CRBN/CDK2 in AR-negative human PC3 cells assessed as induction of CDK2 protein degradation at 1 uM after 12 hrs by Western blot analysis; type: cell-based; details: PC-3; summary of the method: as §2
[8] = target: T3, Protein cereblon/Cyclin-dependent kinase 9 (Homo sapiens) (UniProt P50750+Q96SW2); test: Protac activity at CRBN/CDK9 in AR-negative human PC3 cells assessed as induction of CDK9 protein degradation at 1 uM after 12 hrs by Western blot analysis; type: cell-based; details: PC-3
Summary of the method: (§3)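 PC-3 cells (DMEM/F12 1:1, 10% FBS, 1% pen/strep, 37 °C, 5% CO2) plated at 5 × 10^5 per well, exposed to compound for 12 h. RIPA lysates with protease inhibitors; 50 µg total protein run on 10% SDS-PAGE, transferred to PVDF, blocked in 5% milk/TBS-T. Probed with anti-CDK9 (1/1000), β-tubulin loading control, HRP secondary, chemiluminescence; bands scored as degradation detected or not.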

[9] = target: T3, Protein cereblon/Cyclin-dependent kinase 9 (Homo sapiens); test: Protac activity at CRBN/CDK9 in AR-negative human PC3 cells assessed as induction of CDK9 protein degradation at 30 uM after 12 hrs by Western blot analysis; type: cell-based; details: PC-3; summary of the method: as §3
[10] = target: T2, Protein cereblon/Cyclin-dependent kinase 2 (Homo sapiens); test: Protac activity at CRBN/CDK2 in AR-negative human PC3 cells assessed as CDK2 degradation at 1 uM preincubated with pomalidomide for 2 hrs and measured after 8 hrs by Western blot analysis; type: cell-based; details: PC-3
Summary of the method: (§4)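 PC-3 cells pretreated 2 h with 10 µM DMSO, AT-7519, pomalidomide or MG-132, then degrader at 1 µM for 8 h. CDK2 immunoblotted against β-tubulin loading control, with 50 µg protein per lane on 10% SDS-PAGE and ECL detection.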

[11] = target: T2, Protein cereblon/Cyclin-dependent kinase 2 (Homo sapiens); test: Protac activity at CRBN/CDK2 in AR-negative human PC3 cells assessed as CDK2 degradation at 1 uM preincubated with proteasome inhibitor MG132 for 2 hrs and measured after 8 hrs by Western blot analysis; type: cell-based; details: PC-3; summary of the method: as §4
[12] = target: Protein cereblon/Cyclin-dependent kinase 5 (Homo sapiens) (UniProt Q00535+Q96SW2); test: Protac activity at CRBN/CDK5 in AR-negative human PC3 cells assessed as induction of CDK5 protein degradation at 1 uM after 12 hrs by Western blot analysis; type: cell-based; details: PC-3; summary of the method: as §2
[13] = target: T3, Protein cereblon/Cyclin-dependent kinase 9 (Homo sapiens); test: Protac activity at CRBN/CDK9 in AR-negative human PC3 cells assessed as induction of CDK9 protein degradation at 5 uM after 12 hrs by Western blot analysis; type: cell-based; details: PC-3; summary of the method: as §3
[14] = target: T2, Protein cereblon/Cyclin-dependent kinase 2 (Homo sapiens); test: Protac activity at CRBN/CDK2 in AR-negative human PC3 cells assessed as CDK2 degradation at 1 uM preincubated with AT-7519 for 2 hrs and measured after 8 hrs by Western blot analysis; details: PC-3
[15] = target: T1, Protein cereblon/Cyclin-dependent kinase 2/Cyclin-dependent kinase 9; test: Protac activity at CRBN/CDK2/CDK9 in AR-negative human PC3 cells assessed as induction of CDK2 protein degradation at 5 uM after 12 hrs by Western blot analysis; type: cell-based; details: PC-3; summary of the method: as §2
[16] = target: T1, Protein cereblon/Cyclin-dependent kinase 2/Cyclin-dependent kinase 9; test: Protac activity at CRBN/CDK2/CDK9 in AR-negative human PC3 cells assessed as induction of CDK9 protein degradation at 5 uM after 12 hrs by Western blot analysis; type: cell-based; details: PC-3; summary of the method: as §2
[17] = target: T2, Protein cereblon/Cyclin-dependent kinase 2 (Homo sapiens); test: Protac activity at CRBN/CDK2 in AR-negative human PC3 cells assessed as induction of CDK2 protein degradation at 50 nM after 12 hrs by Western blot analysis; type: cell-based; details: PC-3; summary of the method: as §2
[18] = target: T3, Protein cereblon/Cyclin-dependent kinase 9 (Homo sapiens); test: Protac activity at CRBN/CDK9 in AR-negative human PC3 cells assessed as induction of CDK9 protein degradation at 50 nM after 12 hrs by Western blot analysis; type: cell-based; details: PC-3; summary of the method: as §3
[19] = target: T1, Protein cereblon/Cyclin-dependent kinase 2/Cyclin-dependent kinase 9; test: Protac activity at CRBN/CDK2/CDK9 in AR-negative human PC3 cells assessed as CDK2 degradation at 10 to 10^4 nM after 12 hrs by Western blot analysis; type: cell-based; details: PC-3
[20] = target: T1, Protein cereblon/Cyclin-dependent kinase 2/Cyclin-dependent kinase 9; test: Protac activity at CRBN/CDK2/CDK9 in AR-negative human PC3 cells assessed as CDK9 degradation at 10 to 10^4 nM after 12 hrs by Western blot analysis; type: cell-based; details: PC-3
PC-3 [21] = test: Induction of cell cycle arrest in human PC3 cells assessed as accumulation at G0/G1 phase at 3 uM after 48 hrs by propidium iodide staining based flow cytometry (reference value: 59.80%); type: functional
PC-3 [22] = test: Induction of cell cycle arrest in human PC3 cells assessed as accumulation at S phase at 3 uM after 48 hrs by propidium iodide staining based flow cytometry (reference value: 17.96%); type: functional
PC-3 [23] = test: Induction of cell cycle arrest in human PC3 cells assessed as accumulation at G2/M phase at 3 uM after 48 hrs by propidium iodide staining based flow cytometry (reference value: 22.24%); type: functional

T3 sequence (P50750 whole entry, looked up): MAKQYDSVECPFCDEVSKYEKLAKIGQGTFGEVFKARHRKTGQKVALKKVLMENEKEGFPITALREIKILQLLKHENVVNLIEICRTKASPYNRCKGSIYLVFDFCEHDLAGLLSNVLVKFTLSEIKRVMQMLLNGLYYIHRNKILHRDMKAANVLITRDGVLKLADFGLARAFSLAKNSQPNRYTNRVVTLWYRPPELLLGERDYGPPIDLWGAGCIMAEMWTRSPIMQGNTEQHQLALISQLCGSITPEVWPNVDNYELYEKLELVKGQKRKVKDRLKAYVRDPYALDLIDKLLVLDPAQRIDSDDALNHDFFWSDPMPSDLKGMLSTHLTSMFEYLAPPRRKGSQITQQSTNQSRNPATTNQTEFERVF
T3 sequence (Q96SW2 whole entry, looked up): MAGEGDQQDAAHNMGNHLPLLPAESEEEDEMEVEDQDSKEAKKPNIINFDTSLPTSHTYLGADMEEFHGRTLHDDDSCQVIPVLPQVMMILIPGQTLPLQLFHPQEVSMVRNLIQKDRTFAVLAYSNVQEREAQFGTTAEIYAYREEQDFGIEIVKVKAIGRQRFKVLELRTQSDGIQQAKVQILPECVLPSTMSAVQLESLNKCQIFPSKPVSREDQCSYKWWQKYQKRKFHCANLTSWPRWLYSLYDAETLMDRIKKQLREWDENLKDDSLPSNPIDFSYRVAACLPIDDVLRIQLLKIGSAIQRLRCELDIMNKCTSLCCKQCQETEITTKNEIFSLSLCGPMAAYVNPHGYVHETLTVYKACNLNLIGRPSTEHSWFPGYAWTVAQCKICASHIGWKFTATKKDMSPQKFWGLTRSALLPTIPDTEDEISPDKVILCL
Sequence of Protein cereblon/Cyclin-dependent kinase 5 (Homo sapiens) (Q00535 whole entry, looked up): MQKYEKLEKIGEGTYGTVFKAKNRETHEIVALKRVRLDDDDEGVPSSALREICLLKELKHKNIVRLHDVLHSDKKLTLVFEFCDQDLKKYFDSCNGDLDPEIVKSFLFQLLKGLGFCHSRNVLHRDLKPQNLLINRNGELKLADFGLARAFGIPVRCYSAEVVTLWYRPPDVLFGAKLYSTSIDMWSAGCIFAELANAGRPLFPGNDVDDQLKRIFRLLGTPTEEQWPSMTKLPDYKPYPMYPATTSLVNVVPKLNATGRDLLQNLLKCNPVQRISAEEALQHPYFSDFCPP
Sequence of Protein cereblon/Cyclin-dependent kinase 5 (Homo sapiens) (Q96SW2 whole entry, looked up): as the sequence (Q96SW2 whole entry, looked up) above

SMILES: O=C(CCC(=O)N1CCC(NC(=O)c2n[nH]cc2NC(=O)c2c(Cl)cccc2Cl)CC1)NCCCCNc1cccc2c1C(=O)N(C1CCC(=O)NC1=O)C2=O (stereo not given)
- IC50 (PC-3 [1]): 23300 nM

SMILES: O=C(CCC(=O)N1CCN(Cc2ccc(NC(=O)c3n[nH]cc3Nc3ncnc4[nH]ccc34)cc2)CC1)NCCCCNC(=O)COc1cccc2c1C(=O)N(C1CCC(=O)NC1=O)C2=O (stereo not given)
- IC50 (PC-3 [1]): 13400 nM
- Activity [2]: inactive
- Activity [3]: inactive

SMILES: O=C(COc1cccc2c1C(=O)N(C1CCC(=O)NC1=O)C2=O)NCCCC(=O)N1CCN(Cc2ccc(NC(=O)c3n[nH]cc3Nc3ncnc4[nH]ccc34)cc2)CC1 (stereo not given)
- Activity [4]: Active
- IC50 (PC-3 [1]): 2210 nM
- Activity [5]: Active
- Activity [6]: Active

SMILES: O=C(COc1cccc2c1C(=O)N(C1CCC(=O)NC1=O)C2=O)NCCOCCOCC(=O)N1CCC(NC(=O)c2n[nH]cc2NC(=O)c2c(Cl)cccc2Cl)CC1 (stereo not given)
- Activity [7]: Active
- Activity [8]: inactive
- Activity [9]: Active
- IC50 (PC-3 [1]): 840 nM
- Activity [10]: inactive
- Activity [11]: inactive
- Activity [12]: inactive
- Activity [13]: Active
- Activity [14]: inactive

SMILES: O=C(CCC(=O)N1CCC(NC(=O)c2n[nH]cc2NC(=O)c2c(Cl)cccc2Cl)CC1)NCCCOCCOCCOCCCNC(=O)COc1cccc2c1C(=O)N(C1CCC(=O)NC1=O)C2=O (stereo not given)
- IC50 (PC-3 [1]): 2020 nM

SMILES: O=C(CCC(=O)N1CCN(Cc2ccc(NC(=O)c3n[nH]cc3Nc3ncnc4[nH]ccc34)cc2)CC1)NCCNC(=O)COc1cccc2c1C(=O)N(C1CCC(=O)NC1=O)C2=O (stereo not given)
- Activity [8]: Active
- Activity [9]: Active
- IC50 (PC-3 [1]): 8030 nM

SMILES: O=C(COc1cccc2c1C(=O)N(C1CCC(=O)NC1=O)C2=O)NCCCCCC(=O)N1CCC(NC(=O)c2n[nH]cc2NC(=O)c2c(Cl)cccc2Cl)CC1 (stereo not given)
- Activity [7]: Active
- Activity [15]: Active
- Activity [16]: Active
- Activity [8]: inactive
- Activity [12]: inactive
- Activity [6]: Active

SMILES: O=C(NC1CCNCC1)c1n[nH]cc1NC(=O)c1c(Cl)cccc1Cl [AT-7519]
- IC50 (PC-3 [1]): 710 nM

SMILES: O=C(COc1cccc2c1C(=O)N(C1CCC(=O)NC1=O)C2=O)NCCCCCC(=O)N1CCN(Cc2ccc(NC(=O)c3n[nH]cc3Nc3ncnc4[nH]ccc34)cc2)CC1 (stereo not given)
- Activity [4]: Active
- Activity [17]: Active
- Activity [18]: Active
- IC50 (PC-3 [1]): 540 nM
- Activity [5]: Active
- Activity [6]: Active

SMILES: CN1C(=O)CCC(N2C(=O)c3cccc(NCCNC(=O)CCC(=O)N4CCN(Cc5ccc(NC(=O)c6n[nH]cc6Nc6ncnc7[nH]ccc67)cc5)CC4)c3C2=O)C1=O (stereo not given)
- Activity [19]: inactive
- Activity [20]: inactive

SMILES: CN1CCN(Cc2ccc(NC(=O)c3n[nH]cc3Nc3ncnc4[nH]ccc34)cc2)CC1
- IC50 (PC-3 [1]): 690 nM
- Activity (PC-3 [21]): 45.58%
- Activity (PC-3 [22]): 16.52%
- Activity (PC-3 [23]): 37.9%
